Reference: ChEMBL document CHEMBL2203081 (Bioorg Med Chem Lett, 2012)

What was measured:
[1] = tested on: Mast/stem cell growth factor receptor Kit (Homo sapiens), P10721 [L576P]; assay: Inhibition of KIT L576P mutant assessed as residual activity at 10 uM relative to control
[2] = target: Macrophage colony-stimulating factor 1 receptor (Homo sapiens) (UniProt P07333); assay: Inhibition of CSF1R assessed as residual activity at 10 uM relative to control
Method in brief: (§1)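 Competition kinase-binding assay (KINOMEscan) across a non-redundant panel of 329 kinases beyond the radiometric panel; residual binding expressed relative to control.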

[3] = target: Microtubule-associated serine/threonine-protein kinase 1 (Homo sapiens) (UniProt Q9Y2H9); assay: Inhibition of MAST1 assessed as residual activity at 10 uM relative to control
[4] = target: Serine/threonine-protein kinase Sgk1 (Homo sapiens) (UniProt O00141); assay: Inhibition of SGK assessed as residual activity at 10 uM relative to control
[5] = target: T1, Serine/threonine-protein kinase STK11 (Homo sapiens) (UniProt Q15831); assay: Inhibition of LKB1 assessed as residual activity at 1 uM
T1 sequence (whole entry): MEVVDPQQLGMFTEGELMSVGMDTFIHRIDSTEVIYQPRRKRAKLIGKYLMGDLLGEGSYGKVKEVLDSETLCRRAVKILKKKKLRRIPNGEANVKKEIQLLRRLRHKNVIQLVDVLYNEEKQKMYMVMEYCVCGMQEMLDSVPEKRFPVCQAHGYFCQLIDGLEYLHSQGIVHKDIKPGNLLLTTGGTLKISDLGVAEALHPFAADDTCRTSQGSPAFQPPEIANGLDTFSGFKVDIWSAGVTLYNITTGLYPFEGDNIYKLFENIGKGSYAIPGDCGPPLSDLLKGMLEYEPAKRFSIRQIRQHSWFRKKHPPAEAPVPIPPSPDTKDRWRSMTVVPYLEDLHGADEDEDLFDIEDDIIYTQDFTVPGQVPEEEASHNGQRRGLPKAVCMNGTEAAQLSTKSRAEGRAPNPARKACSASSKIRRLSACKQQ

[6] = target: Dual specificity protein kinase CLK4 (Homo sapiens) (UniProt Q9HAZ1); assay: Inhibition of CLK4 assessed as residual activity at 10 uM relative to control; method in brief: as §1
[7] = target: T2, NUAK family SNF1-like kinase 1 (Homo sapiens) (UniProt O60285); assay: Inhibition of ARK5 assessed as residual activity at 10 uM relative to control
T2 sequence (whole entry): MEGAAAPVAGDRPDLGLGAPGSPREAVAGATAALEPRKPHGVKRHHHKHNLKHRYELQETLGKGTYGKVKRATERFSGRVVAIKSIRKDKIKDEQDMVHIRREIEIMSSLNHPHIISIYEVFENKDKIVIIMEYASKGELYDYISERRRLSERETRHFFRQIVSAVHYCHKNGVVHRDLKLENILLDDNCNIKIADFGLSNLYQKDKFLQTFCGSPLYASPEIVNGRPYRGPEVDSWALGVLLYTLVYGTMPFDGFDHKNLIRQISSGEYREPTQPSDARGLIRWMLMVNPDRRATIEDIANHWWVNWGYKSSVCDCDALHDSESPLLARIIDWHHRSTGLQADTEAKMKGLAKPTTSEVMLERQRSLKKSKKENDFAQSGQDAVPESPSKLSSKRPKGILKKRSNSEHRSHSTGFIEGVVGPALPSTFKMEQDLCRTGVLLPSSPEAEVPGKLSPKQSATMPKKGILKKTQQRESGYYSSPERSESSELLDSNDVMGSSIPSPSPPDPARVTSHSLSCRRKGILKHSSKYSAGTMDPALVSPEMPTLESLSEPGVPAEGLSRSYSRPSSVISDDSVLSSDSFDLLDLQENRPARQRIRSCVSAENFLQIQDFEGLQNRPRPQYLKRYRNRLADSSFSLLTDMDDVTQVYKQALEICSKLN

[8] = target: Serine/threonine-protein kinase pim-1 (Homo sapiens) (UniProt P11309); assay: Inhibition of PIM1 assessed as residual activity at 10 uM
[9] = target: Receptor-interacting serine/threonine-protein kinase 2 (Homo sapiens) (UniProt O43353); assay: Inhibition of RIPK2 assessed as residual activity at 10 uM
[10] = target: Casein kinase I isoform delta (Homo sapiens) (UniProt P48730); assay: Inhibition of CSNK1D assessed as residual activity at 10 uM relative to control; method in brief: as §1
[11] = target: Ephrin type-A receptor 5 (Homo sapiens) (UniProt P54756); assay: Inhibition of EPHA5 assessed as residual activity at 10 uM relative to control; method in brief: as §1

Chain of Dual specificity protein kinase CLK4 (Homo sapiens) (Q9HAZ1 whole entry, looked up): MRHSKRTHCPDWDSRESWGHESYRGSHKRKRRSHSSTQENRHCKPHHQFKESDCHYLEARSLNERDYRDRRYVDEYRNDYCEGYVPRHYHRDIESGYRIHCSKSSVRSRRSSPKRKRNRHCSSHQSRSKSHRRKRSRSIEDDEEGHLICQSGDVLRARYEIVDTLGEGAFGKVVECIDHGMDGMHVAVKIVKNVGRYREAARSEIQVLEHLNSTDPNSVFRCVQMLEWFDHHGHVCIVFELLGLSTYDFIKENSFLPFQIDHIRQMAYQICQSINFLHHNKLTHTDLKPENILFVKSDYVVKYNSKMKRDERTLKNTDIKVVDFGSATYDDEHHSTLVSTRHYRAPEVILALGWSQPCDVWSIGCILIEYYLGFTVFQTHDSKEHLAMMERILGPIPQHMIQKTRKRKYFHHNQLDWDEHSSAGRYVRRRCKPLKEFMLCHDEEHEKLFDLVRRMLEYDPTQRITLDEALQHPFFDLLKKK
Chain of Microtubule-associated serine/threonine-protein kinase 1 (Homo sapiens) (Q9Y2H9 whole entry, looked up): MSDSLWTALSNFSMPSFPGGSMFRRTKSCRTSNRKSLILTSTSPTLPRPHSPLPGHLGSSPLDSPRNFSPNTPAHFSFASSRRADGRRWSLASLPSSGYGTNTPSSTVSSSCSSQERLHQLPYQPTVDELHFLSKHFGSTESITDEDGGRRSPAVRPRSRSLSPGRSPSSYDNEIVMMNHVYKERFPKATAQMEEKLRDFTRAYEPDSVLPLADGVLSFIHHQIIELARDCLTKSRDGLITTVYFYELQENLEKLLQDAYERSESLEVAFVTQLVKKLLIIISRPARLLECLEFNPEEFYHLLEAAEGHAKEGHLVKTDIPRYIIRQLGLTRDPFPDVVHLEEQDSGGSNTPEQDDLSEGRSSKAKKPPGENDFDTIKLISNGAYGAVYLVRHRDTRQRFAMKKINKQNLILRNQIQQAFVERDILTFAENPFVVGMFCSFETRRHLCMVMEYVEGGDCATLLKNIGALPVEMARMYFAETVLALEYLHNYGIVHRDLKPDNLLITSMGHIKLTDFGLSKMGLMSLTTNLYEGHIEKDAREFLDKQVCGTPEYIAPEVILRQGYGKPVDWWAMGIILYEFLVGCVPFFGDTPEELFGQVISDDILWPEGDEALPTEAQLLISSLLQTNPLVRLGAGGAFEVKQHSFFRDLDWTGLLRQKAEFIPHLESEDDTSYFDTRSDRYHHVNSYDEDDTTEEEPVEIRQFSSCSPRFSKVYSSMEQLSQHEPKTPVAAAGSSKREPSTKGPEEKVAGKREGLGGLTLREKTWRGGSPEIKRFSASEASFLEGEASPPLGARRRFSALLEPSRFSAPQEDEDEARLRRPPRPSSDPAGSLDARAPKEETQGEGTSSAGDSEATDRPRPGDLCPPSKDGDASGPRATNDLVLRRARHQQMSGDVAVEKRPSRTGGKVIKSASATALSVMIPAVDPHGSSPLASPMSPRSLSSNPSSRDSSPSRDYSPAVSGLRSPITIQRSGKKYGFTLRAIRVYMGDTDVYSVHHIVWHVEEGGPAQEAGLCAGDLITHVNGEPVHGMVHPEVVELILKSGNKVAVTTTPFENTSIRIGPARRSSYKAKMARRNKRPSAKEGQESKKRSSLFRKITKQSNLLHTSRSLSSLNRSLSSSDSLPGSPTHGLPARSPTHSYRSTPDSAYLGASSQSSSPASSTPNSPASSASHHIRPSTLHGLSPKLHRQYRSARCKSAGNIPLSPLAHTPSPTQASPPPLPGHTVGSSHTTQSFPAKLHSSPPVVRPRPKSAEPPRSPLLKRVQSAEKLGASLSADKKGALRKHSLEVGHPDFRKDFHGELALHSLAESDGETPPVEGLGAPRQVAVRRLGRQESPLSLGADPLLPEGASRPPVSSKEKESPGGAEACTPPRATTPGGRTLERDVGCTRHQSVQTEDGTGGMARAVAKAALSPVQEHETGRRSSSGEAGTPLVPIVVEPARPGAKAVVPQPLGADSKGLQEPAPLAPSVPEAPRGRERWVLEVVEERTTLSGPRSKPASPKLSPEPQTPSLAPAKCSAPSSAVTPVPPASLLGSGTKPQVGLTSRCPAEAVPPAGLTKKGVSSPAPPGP
Chain of Macrophage colony-stimulating factor 1 receptor (Homo sapiens) (P07333 whole entry): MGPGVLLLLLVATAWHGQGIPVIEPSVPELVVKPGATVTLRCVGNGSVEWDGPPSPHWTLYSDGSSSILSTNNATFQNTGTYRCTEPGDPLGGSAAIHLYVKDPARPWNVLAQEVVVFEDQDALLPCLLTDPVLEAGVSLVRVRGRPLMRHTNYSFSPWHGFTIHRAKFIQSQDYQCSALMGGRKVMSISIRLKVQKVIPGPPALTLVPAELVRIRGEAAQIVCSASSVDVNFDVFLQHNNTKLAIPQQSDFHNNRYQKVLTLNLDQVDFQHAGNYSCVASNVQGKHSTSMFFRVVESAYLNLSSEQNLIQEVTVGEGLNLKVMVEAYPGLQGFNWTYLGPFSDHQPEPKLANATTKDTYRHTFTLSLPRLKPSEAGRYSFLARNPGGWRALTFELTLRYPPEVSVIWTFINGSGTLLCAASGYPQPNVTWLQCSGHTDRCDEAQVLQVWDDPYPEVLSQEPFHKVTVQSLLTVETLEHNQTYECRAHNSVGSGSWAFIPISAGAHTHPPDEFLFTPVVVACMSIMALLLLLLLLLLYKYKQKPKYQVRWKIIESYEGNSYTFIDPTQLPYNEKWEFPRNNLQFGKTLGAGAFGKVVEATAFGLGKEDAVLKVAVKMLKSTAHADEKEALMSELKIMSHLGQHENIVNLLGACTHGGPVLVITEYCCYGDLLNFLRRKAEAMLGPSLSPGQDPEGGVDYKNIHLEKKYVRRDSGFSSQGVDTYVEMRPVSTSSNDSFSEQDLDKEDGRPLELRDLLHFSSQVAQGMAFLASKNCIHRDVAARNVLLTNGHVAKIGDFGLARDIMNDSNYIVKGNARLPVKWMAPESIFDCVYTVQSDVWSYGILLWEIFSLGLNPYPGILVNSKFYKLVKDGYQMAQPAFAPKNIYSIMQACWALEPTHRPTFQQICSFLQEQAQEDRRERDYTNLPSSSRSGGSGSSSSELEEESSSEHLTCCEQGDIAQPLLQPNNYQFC
Chain of Mast/stem cell growth factor receptor Kit (Homo sapiens), P10721 [L576P] (P10721 whole entry L576P): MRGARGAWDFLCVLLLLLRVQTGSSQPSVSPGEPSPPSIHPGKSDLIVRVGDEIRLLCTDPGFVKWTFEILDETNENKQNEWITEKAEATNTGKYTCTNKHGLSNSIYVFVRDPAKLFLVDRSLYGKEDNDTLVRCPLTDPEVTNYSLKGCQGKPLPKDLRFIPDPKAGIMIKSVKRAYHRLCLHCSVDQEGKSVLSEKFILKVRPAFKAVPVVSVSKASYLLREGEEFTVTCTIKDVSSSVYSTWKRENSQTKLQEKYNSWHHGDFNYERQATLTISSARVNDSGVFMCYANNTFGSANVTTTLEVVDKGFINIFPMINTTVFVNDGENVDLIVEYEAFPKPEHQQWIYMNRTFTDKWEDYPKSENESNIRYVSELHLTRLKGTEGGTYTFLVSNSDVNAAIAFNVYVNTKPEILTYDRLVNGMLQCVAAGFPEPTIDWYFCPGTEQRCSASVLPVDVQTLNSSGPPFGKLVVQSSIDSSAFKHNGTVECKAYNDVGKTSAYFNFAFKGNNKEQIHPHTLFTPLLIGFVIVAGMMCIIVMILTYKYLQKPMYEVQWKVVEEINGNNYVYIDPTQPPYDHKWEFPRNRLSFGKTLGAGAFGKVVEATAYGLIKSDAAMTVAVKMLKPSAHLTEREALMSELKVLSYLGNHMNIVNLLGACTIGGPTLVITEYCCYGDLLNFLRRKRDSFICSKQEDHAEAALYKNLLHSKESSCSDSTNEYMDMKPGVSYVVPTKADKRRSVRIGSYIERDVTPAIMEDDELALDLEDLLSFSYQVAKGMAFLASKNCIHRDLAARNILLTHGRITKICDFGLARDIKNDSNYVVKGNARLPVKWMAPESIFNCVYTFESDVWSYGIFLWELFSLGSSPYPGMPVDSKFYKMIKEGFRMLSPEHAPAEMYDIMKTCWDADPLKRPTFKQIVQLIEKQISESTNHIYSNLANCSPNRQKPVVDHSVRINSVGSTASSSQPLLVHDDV
Chain of Receptor-interacting serine/threonine-protein kinase 2 (Homo sapiens) (O43353 whole entry, canonical isoform): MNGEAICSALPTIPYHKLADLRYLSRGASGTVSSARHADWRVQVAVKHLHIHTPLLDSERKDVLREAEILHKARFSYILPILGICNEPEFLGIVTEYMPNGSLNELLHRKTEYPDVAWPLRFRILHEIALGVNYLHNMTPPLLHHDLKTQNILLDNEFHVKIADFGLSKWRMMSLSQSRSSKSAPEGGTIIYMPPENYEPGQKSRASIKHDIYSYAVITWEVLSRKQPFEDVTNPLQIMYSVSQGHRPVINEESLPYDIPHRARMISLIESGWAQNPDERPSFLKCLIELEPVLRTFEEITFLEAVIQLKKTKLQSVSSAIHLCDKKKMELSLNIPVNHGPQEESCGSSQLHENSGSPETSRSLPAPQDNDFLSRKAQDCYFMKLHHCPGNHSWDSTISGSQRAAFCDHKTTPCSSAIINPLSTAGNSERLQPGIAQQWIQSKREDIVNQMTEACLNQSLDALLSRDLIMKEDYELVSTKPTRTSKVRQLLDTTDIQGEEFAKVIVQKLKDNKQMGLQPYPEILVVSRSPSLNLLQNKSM
Chain of Serine/threonine-protein kinase Sgk1 (Homo sapiens) (O00141 whole entry): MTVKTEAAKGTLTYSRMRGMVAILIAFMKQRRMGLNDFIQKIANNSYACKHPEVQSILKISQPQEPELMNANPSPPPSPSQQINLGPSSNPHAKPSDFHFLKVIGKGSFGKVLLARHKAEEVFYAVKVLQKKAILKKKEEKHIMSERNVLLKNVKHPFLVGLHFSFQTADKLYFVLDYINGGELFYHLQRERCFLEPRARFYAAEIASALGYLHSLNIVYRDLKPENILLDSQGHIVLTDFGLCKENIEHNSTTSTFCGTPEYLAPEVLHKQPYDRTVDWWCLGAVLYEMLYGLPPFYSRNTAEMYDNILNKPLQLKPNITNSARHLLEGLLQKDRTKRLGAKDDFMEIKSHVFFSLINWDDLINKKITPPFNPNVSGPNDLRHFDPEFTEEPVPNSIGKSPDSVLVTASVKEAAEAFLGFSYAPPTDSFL

`O=C(Nc1cccnc1)c1cc(-c2ccnc(F)c2)ccc1OCc1ccccc1` was tested, and the Activity [1] was 52%, the Activity [2] was 68% and the Activity [3] was 35%. The Activity [4] was 33%, the Activity [5] was 97% and the Activity [6] was 46%. It also gave an Activity [7] of 50%, an Activity [8] of 109% and an Activity [9] of 56%. The Activity [10] was 19% and the Activity [11] was 48%.
